Data from the EternaBench riboswitch data.

What was measured:
MS2 coat protein [1] = assay: apparent Kd, MS2 coat protein; higher = weaker binding; RNA-MaP array; tryptophan 2.4 mM where present
In short: (§1)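 Green signal from SNAP-549-labelled MS2 coat protein was normalised to red-channel RNA signal and to the median Fmax of control clusters. The protein was titrated from 0.7 or 1.5 nM, doubling to 3 µM, without and then with constant ligand, over designs transcribed by stalled E. coli RNA polymerase on Illumina sequencing-chip clusters, in 100 mM Tris-HCl pH 7.5, 80 mM KCl, 4 mM MgCl2, BSA, DTT, yeast tRNA and Tween-20. The apparent Kd is the median of filtered per-cluster binding-curve fits.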

MS2 coat protein [2] = assay: apparent Kd, MS2 coat protein; higher = weaker binding; RNA-MaP array; theophylline 2 mM where present
In short: as §1

[3] = designed as: ON switch for tryptophan, no ligand
[4] = ligand present: tryptophan, designed as: ON switch for tryptophan
[5] = designed as: OFF switch for tryptophan, no ligand
[6] = ligand present: tryptophan, designed as: OFF switch for tryptophan
[7] = designed as: ON switch for theophylline, no ligand
[8] = ligand present: theophylline, designed as: ON switch for theophylline

## AAUACCGGAUCGGCCGCCACUGGUUGGCCCUGUGUACAUGAGGAUCACCCAUGUCCAUCCCAAACCAGGACCGGGAUCUUUGUGC
MS2 coat protein [1]; [3]
  apparent Kd: 12 nM
MS2 coat protein [1]; [4]
  apparent Kd: 10.2 nM

## CACAGUGCGAAUUUGAAUUCGCACGAUCCUCGAGGACCGGUACGGCCGCCACUCGCGCGGGUCGUACAUGAGGAUCACCCAUGUC
MS2 coat protein [1]; [3]
  apparent Kd: 166 nM
MS2 coat protein [1]; [4]
  apparent Kd: 842 nM

## GCAUCCUAGUCGGCCGCCACUGCAAUUGUAAUACUGCUACAUGAGGAUCACCCAUGUCCAUGUAGCAGGACCGGGACUAGGAUGC
MS2 coat protein [1]; [3]
  apparent Kd: 578 nM
MS2 coat protein [1]; [4]
  apparent Kd: 79.8 nM

## AAUUAGAUGUCGGCCGCCACUGAUGUGUCUGUUGCGUCCAGUGUGUACAUGAGGAUCACCCAUGUCAGGACCGGGACUUUAAAUU
MS2 coat protein [1]; [5]
  apparent Kd: 11 nM
MS2 coat protein [1]; [6]
  apparent Kd: 34 nM

## AUACAUGAGGAUCACCCAUGUGAUGGCCGGCGAGGACCGGUACGGCCGCCACUCGUGAUCCGUCCUGAAAGCAAAGCUUCCAGCA
MS2 coat protein [1]; [3]
  apparent Kd: 182 nM
MS2 coat protein [1]; [4]
  apparent Kd: 239 nM

## UUACCGUAAGGUAUACCGGUCUACAAUAAUCGAGGACCGGUACGGCCGCCACUCGAUGUGUAAUCACAUGAGGAUCACCCAUGUA
MS2 coat protein [1]; [3]
  apparent Kd: 23.3 nM
MS2 coat protein [1]; [4]
  apparent Kd: 18.5 nM

## AAUUAAACAUCGGCCGCCACUUACUCAUGAGGUAACAACAUGAGGAUCACCCAUGUUUGAGGAUCAAGGACCGGGAUGUAAUAAU
MS2 coat protein [1]; [3]
  apparent Kd: 31.3 nM
MS2 coat protein [1]; [4]
  apparent Kd: 22.6 nM

## AACAUGAGGAUCACCCAUGUGUCCUCGAAACGAGGACCGGUACGGCCGCCACUCGAAUAAGCUGUUGACGAAAAGUCAGCAGCAA
MS2 coat protein [1]; [5]
  apparent Kd: 257 nM
MS2 coat protein [1]; [6]
  apparent Kd: 670 nM

## GAUAUUUGAAAACAAAUAUCAGUGGGUGAACGAGGACCGGUACGGCCGCCACUCGGACAUGAGGAUCACCCAUGUCCAUGUGAAA
MS2 coat protein [1]; [5]
  apparent Kd: 15.6 nM
MS2 coat protein [1]; [6]
  apparent Kd: 37.4 nM

## AUAACAUGAGGAUCACCCAUGUAUUGGUAACGAGGACCGGUACGGCCGCCACUCGUAUUUUGGUGGUAUUAUAUAUAUAUGAUUA
MS2 coat protein [1]; [3]
  apparent Kd: 20.8 nM
MS2 coat protein [1]; [4]
  apparent Kd: 19.7 nM

## GCGGAAUAAUCGGCCGCCACUAUGAGACAGGAAACUGUCACAUGAGGAUCACCCAUGUAUCCUCAUAGGACCGGGAUUAAAACGC
MS2 coat protein [1]; [3]
  apparent Kd: 76.3 nM
MS2 coat protein [1]; [4]
  apparent Kd: 19.4 nM

## GGAUAGGACACGGCCGCCACUAGCUAGGAUACUAGCAACAUUUCCUCACAUGAGGAUCACCCAUGUAGGACCGGGUGUCCUAUCG
MS2 coat protein [1]; [5]
  apparent Kd: 111 nM
MS2 coat protein [1]; [6]
  apparent Kd: 135 nM

## GCCGGUACGUCGGCAAAGCCGAUGUGCCAGCGAGGACCGGUACGGCCGCCACUCGUACAUGAGGAUCACCCAUGUCCGGUCCGGC
MS2 coat protein [1]; [3]
  apparent Kd: 44.7 nM
MS2 coat protein [1]; [4]
  apparent Kd: 49 nM

## AACAUGAGGAUCACCCAUGUCCCAUGUGAACGAGGACCGGUACGGCCGCCACUCGAAUAAGGCGGCACAUGAGGAUCACCCACAU
MS2 coat protein [1]; [3]
  apparent Kd: 168 nM
MS2 coat protein [1]; [4]
  apparent Kd: 373 nM

## CACAGUGCGAAUUUGAAAUCGCACGAUCCUCGAGGACCGGUACGGCCGCCACUCGCGCGGGUCGUACAUGAGGAUCACCCAUGUC
MS2 coat protein [1]; [3]
  apparent Kd: 317 nM
MS2 coat protein [1]; [4]
  apparent Kd: 545 nM

## GGUACAUGAGGAUCACCCAUGUAUUGGUACCGAGGACCGGUACGGCCGCCACUCGCAUGACAUGAGGAUCACCCAUGUGAAACCU
MS2 coat protein [1]; [3]
  apparent Kd: 52.5 nM
MS2 coat protein [1]; [4]
  apparent Kd: 66.5 nM

## AAAGAUCGGAAACGAUCGGCGGCUUGGGCGCGAGGACCGGUACGGCCGCCACUCGGGAAACAUGAGGAUCACCCAUGUUGCUUCU
MS2 coat protein [1]; [5]
  apparent Kd: 10.9 nM
MS2 coat protein [1]; [6]
  apparent Kd: 12 nM

## ACAUGAGGAUCACCCAUGUGAAGCAGGGUACGAGGACCGGUACGGCCGCCACUCGAGGAUUAUGCCGAGUGAAUGGCAACGAUGU
MS2 coat protein [1]; [5]
  apparent Kd: 14.4 nM
MS2 coat protein [1]; [6]
  apparent Kd: 15.4 nM

## AUCAUAAUAGACUCGUUAGAUUAUAUGGAACGAGGACCGGUACGGCCGCCACUCGUGAUGUACAUGAGGAUCACCCAUGUUAGCA
MS2 coat protein [1]; [3]
  apparent Kd: 13.5 nM
MS2 coat protein [1]; [4]
  apparent Kd: 13.5 nM

## ACAUGAGGAUCACCCAUGUGUGUAAAUCCUCGAGGACCGGUACGGCCGCCACUCGAUCGAGUGUAAGUUGAAUGUAACAUUCAAC
MS2 coat protein [1]; [3]
  apparent Kd: 88.4 nM
MS2 coat protein [1]; [4]
  apparent Kd: 70.5 nM

## ACGCUGCAUAGGAAAACUAUGUAGCGAAAUCGAGGACCGGUACGGCCGCCACUCGUCCUCAACAUGAGGAUCACCCAUGUAAUAA
MS2 coat protein [1]; [5]
  apparent Kd: 19.9 nM
MS2 coat protein [1]; [6]
  apparent Kd: 34.7 nM

## UAAUAAUUCCUCAUGUCACGAGUGGCAUAACGAGGACCGGUACGGCCGCCACUCGAACAUGAGGAUCACCCAUGUAGCCACUCGA
MS2 coat protein [1]; [3]
  apparent Kd: 143 nM
MS2 coat protein [1]; [4]
  apparent Kd: 113 nM

## AGCAUGUUAUCAGAUACCAGACAUCUUUUAAUACAUAUUACAUGAGGAUCACCCAUGUUGGUCCCUUGGCAGCUGAAAUAUUUCA
MS2 coat protein [2]; [7]
  apparent Kd: 256 nM
MS2 coat protein [2]; [8]
  apparent Kd: 80.5 nM

## ACGACGCAUAGUGAUACCAGUAGAACAUGAGGAUCACCCAUGUCAGAUAUGUUCUAAUACUGCCCUUGGCAGCACUAUGCGUCAG
MS2 coat protein [2]; [7]
  apparent Kd: 260 nM
MS2 coat protein [2]; [8]
  apparent Kd: 134 nM

## AAACGUUGCUCAGAUACCAGACAUGAGGAUCACCCAUGUACCAAGGUACCCGAAAGGAAUGUCCCUUGGCAGCUGAGCAACGAAA
MS2 coat protein [2]; designed as: OFF switch for theophylline, no ligand
  apparent Kd: 9.57 nM
MS2 coat protein [2]; ligand present: theophylline, designed as: OFF switch for theophylline
  apparent Kd: 21.6 nM

## UGUAACAUGAGGAUCACCCAUGUGAGUGAUACCAGAUUAGUAGUAGUCCCUUGGCAGCACAUUGGGCGAGUGUAUAGUCUAUGCG
MS2 coat protein [2]; [7]
  apparent Kd: 171 nM
MS2 coat protein [2]; [8]
  apparent Kd: 118 nM
